pIC50: −log10 of the molar value.
Assays:
[1] = target: T1, Cathepsin K (Homo sapiens, UniProt P43235); assay: Concentration required to inhibit 50% of cysteine protease cathepsin K of human
T1 sequence (P43235 whole entry): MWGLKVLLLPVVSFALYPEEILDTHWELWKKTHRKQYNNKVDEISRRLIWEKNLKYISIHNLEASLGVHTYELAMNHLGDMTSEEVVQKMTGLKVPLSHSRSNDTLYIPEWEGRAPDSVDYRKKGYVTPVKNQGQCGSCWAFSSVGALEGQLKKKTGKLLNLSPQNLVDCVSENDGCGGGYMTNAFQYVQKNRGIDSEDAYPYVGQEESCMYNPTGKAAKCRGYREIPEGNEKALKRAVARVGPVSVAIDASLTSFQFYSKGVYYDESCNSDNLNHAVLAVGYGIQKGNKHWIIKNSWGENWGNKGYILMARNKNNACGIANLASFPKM
Procedure, shortened: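 Reactions were started by adding inhibitor plus substrate to enzyme. AMC fluorescence (ex 360/em 440) progress curves were followed over 2.3 h at varied inhibitor concentrations. IC50 was fitted as rate = Vmax/(1+[I]/IC50).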

[2] = target: T2, Cathepsin K (Rattus norvegicus, UniProt O35186); assay: Inhibition of cysteine protease cathepsin K of rat
T2 sequence (O35186 whole entry): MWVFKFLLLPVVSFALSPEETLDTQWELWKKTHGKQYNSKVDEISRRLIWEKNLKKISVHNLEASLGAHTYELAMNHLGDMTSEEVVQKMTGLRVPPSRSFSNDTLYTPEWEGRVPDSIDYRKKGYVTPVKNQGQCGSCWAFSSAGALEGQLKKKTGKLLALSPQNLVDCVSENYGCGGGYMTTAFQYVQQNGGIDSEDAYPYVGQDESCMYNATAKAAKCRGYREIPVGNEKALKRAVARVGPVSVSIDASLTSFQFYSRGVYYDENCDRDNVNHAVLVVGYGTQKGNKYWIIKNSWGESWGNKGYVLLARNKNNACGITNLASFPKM

[3] = Bioavailability in rat; assay type: ADME, organism-based; conditions: in vivo
Procedure, shortened: (§1)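 Rats were dosed iv into the femoral vein at 5 mg/kg or orally at 10 mg/kg, from a solution in 15% solutol/citrate buffer/0.1% ascorbic acid, pH 3.5. Blood was drawn from a jugular cannula before dosing and at 0.03–24 h, then clotted to serum. Samples were acetonitrile-precipitated with internal standard and analysed by LC-MS/MS (MRM). Parameters came from noncompartmental analysis.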

[4] = Selectivity as ratio between IC50 against Cathepsin B and IC50 against Cathepsin K
Procedure, shortened: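 Human liver cathepsin B and recombinant human cathepsin K were each run with Cbz-Phe-Arg-AMC at 10 μM final (Km 400 and 70 μM). Both used pH 5.5 acetate/DTT/NaCl buffer, 10% DMSO, 30 °C and a 2.3 h fluorescence progress-curve read (ex 360/em 440). IC50s were fitted from rate vs [I], and the ratio of the two IC50s was taken.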

[5] = target: Cathepsin (H and K) (Homo sapiens) (UniProt P09668+P43235); assay: Selectivity for Cathepsins H and K, ratio of IC50; assay type: protein assay
Procedure, shortened: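 Human liver cathepsin H was run with L-Arg-β-naphthalamide at 50 μM final (Km 195 μM), read at ex 340/em 420. Human cathepsin K used Cbz-Phe-Arg-AMC at 10 μM, read at ex 360/em 440. Both were at pH 5.5 with DTT/NaCl and 10% DMSO at 30 °C, with 2.3 h progress curves. IC50s were fitted from rate vs [I] and ratioed.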

[6] = Half-life in rat; assay type: ADME, organism-based; conditions: in vivo; procedure, shortened: as §1
[7] = species on record: Homo sapiens; assay: Selectivity as ratio between IC50 against Cathepsin V and IC50 against Cathepsin K
Procedure, shortened: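 Conditions were pH 5.5 acetate buffer with 10 mM DTT, 120 mM NaCl and 10% DMSO at 30 °C, with fluorescence progress curves over 2.3 h. The IC50 fits gave the ratio.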

[8] = Area Under plasma concentration time curve in rat upon peroral administration; assay type: ADME, organism-based; conditions: po; procedure, shortened: as §1
[9] = species on record: Rattus norvegicus; assay: Volume of distribution in steady state was determined in rat; assay type: ADME, organism-based; conditions: in vivo; procedure, shortened: as §1
[10] = Percent instability was measured by Rat S9 liver […] metabolism assay, in vitro; assay type: ADME, Liver S9 fraction; conditions: read-out: Activity
Procedure, shortened: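 Rat S9 liver metabolism, read as % metabolized after 1 h incubation at 37 °C, run in duplicate.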

[11] = Selectivity as ratio between IC50 against Cathepsin L and IC50 against Cathepsin K
Procedure, shortened: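 Both assays used pH 5.5 acetate/DTT/NaCl, 10% DMSO, 30 °C and AMC fluorescence progress curves over 2.3 h. IC50s were fitted from rate vs [I] and taken as a ratio.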

[12] = Selectivity ratio between IC50 against Cathepsin S and IC50 against Cathepsin K
Procedure, shortened: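 Recombinant human cathepsin S was run with Cbz-Val-Val-Arg-AMC at 10 μM final (Km >100 μM); human cathepsin K used Cbz-Phe-Arg-AMC at 10 μM. Both were in pH 5.5 sodium acetate with 10 mM DTT, 120 mM NaCl and 10% DMSO at 30 °C, with AMC fluorescence progress curves over 2.3 h. The ratio was taken from the fitted IC50s.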

[13] = Maximum time required to achieve Cmax was determined in rat; assay type: ADME, organism-based; conditions: in vivo; procedure, shortened: as §1
[14] = Peak plasma concentration in rat; assay type: ADME, organism-based; procedure, shortened: as §1
[15] = Compound was tested for its cell permeability in the Madin-Darby canine kidney cell monolayer transport assay; assay type: ADME, Canis lupus familiaris; conditions: dog, MDCK; read-out: Activity

Chain of Cathepsin (H and K) (Homo sapiens) (P09668 whole entry, looked up, one chain of several): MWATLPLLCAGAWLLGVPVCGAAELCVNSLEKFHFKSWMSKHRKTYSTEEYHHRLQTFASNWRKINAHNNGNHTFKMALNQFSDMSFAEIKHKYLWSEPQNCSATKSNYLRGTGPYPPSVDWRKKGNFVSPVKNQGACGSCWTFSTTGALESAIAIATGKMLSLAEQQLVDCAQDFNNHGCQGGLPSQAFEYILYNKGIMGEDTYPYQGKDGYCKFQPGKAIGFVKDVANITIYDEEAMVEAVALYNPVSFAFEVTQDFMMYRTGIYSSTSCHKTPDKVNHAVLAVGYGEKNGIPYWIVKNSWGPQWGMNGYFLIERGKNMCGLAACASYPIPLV

With `CCCC[C@H](NC(=O)OC(C(C)C)C(C)C)C(=O)C(=O)Nc1ccnn1C1CCCCC1` as the molecule, how does the pIC50 [1] read?
The pIC50 was 7.66.

What about the pIC50 [2] of the same molecule?
Its pIC50 is 5.92.

What does the source list for `CCCC[C@H](NC(=O)OC(C(C)C)C(C)C)C(=O)C(=O)Nc1cc[nH]n1`?
pIC50 [1]: 9.11; bioavailability [3]: 41%; Ratio [4]: 670; Ratio [5]: 30; half-life [6]: 11.7 h; Ratio [7]: 21; AUC [8]: 1100 ng·h/mL; Vss [9]: 15 L/kg; metabolised [10]: 77%; pIC50 [2]: 7.89; Ratio [11]: 40; Ratio [12]: 3; Tmax [13]: 0.25 h; Cmax [14]: 370 ng/mL; Papp [15]: 48 ×10⁻⁶ cm/s

With `CCCC[C@H](NC(=O)OC(C(C)C)C(C)C)C(=O)C(=O)NCc1cccs1` as the molecule, how does the pIC50 [1] read?
Its pIC50 is 8.04.

With `CC(C)C[C@H](NC(=O)OC(C(C)C)C(C)C)C(=O)C(=O)NCc1cccs1` as the molecule, how does the pIC50 [1] read?
The pIC50 was 7.62.

With `CC(C)C(OC(=O)N[C@H](C(=O)C(=O)NCc1cccs1)C(C)C)C(C)C` as the molecule, how does the pIC50 [1] read?
Its pIC50 is 7.33.

With `CC(C)C(OC(=O)N[C@@H](Cc1ccccc1)C(=O)C(=O)NCc1cccs1)C(C)C` as the molecule, how does the pIC50 [1] read?
Its pIC50 is 7.57.

With `CCCC[C@H](NC(=O)OC(C(C)C)C(C)C)C(=O)C(=O)Nc1cc(-c2ccccc2)n[nH]1` as the molecule, how does the pIC50 [1] read?
Its pIC50 is 9.19.

What about the pIC50 [2] of the same molecule?
Its pIC50 is 7.92.

With `CCCC[C@H](NC(=O)OC(C(C)C)C(C)C)C(=O)C(=O)Nc1ccccn1` as the molecule, how does the pIC50 [1] read?
Its pIC50 is 7.49.

And the bioavailability [3]?
The bioavailability was 58%.

And the half-life [6]?
The half-life was 2.17 h.

What about the AUC [8] of the same molecule?
The AUC was 2700 ng·h/mL.

What about the metabolised [10] of the same molecule?
The metabolised was 63%.

What about the Tmax [13] of the same molecule?
The Tmax was 0.25 h.

And the Cmax [14]?
The Cmax was 1400 ng/mL.

And the Papp [15]?
The Papp was 21 ×10⁻⁶ cm/s.

With `CCCC[C@H](NC(=O)OC(C(C)C)C(C)C)C(=O)C(=O)Nc1nncs1` as the molecule, how does the pIC50 [1] read?
Its pIC50 is 7.08.

What about the bioavailability [3] of the same molecule?
The bioavailability was 15%.

And the half-life [6]?
The half-life was 2.83 h.

What about the AUC [8] of the same molecule?
Its AUC is 920 ng·h/mL.

What about the metabolised [10] of the same molecule?
The metabolised was 96%.

What about the Tmax [13] of the same molecule?
Its Tmax is 0.633 h.

What about the Cmax [14] of the same molecule?
The Cmax was 690 ng/mL.

Which results are given for `CCCC[C@H](NC(=O)OC(C(C)C)C(C)C)C(=O)C(=O)Nc1[nH]ncc1C#N`?
pIC50 [1]: 9.04; Ratio [12]: 3.6

What does the source list for `CCCC[C@H](NC(=O)OC(C(C)C)C(C)C)C(=O)C(=O)Nc1cc(-c2ccccc2)[nH]n1`?
Ratio [4]: 520; Ratio [5]: 18; Ratio [7]: 20; Ratio [11]: 25; Ratio [12]: 7

With `CCCC[C@H](NC(=O)OC(C(C)C)C(C)C)C(=O)C(=O)Nc1cc(C)n[nH]1` as the molecule, how does the pIC50 [1] read?
The pIC50 was 9.15.

Which results are given for `CCCC[C@H](NC(=O)OC(C(C)C)C(C)C)C(=O)C(=O)Nc1ccnn1C`?
pIC50 [1]: 7.49; bioavailability [3]: 28%; Ratio [4]: > 400; Ratio [5]: > 400; half-life [6]: 4 h; Ratio [7]: 50; AUC [8]: 1800 ng·h/mL; metabolised [10]: 99%; pIC50 [2]: 5.77; Ratio [11]: 250; Ratio [12]: 91; Tmax [13]: 0.633 h; Cmax [14]: 970 ng/mL; Papp [15]: 49 ×10⁻⁶ cm/s

With `CCCC[C@H](NC(=O)OC(C(C)C)C(C)C)C(=O)C(=O)Nc1ccn(C)n1` as the molecule, how does the pIC50 [1] read?
The pIC50 was 9.39.

And the pIC50 [2]?
Its pIC50 is 7.96.

With `CC(C)C(OC(=O)N[C@@H](CC1CCCCC1)C(=O)C(=O)NCc1cccs1)C(C)C` as the molecule, how does the pIC50 [1] read?
Its pIC50 is 7.85.

With `CCCC[C@H](NC(=O)OC(C(C)C)C(C)C)C(=O)C(=O)Nc1cc2ccccc2cn1` as the molecule, how does the pIC50 [1] read?
Its pIC50 is 8.32.

What does the source list for `CCCC[C@H](NC(=O)OC(C(C)C)C(C)C)C(=O)C(=O)Nc1nccs1`?
pIC50 [1]: 7.40; bioavailability [3]: 18%; half-life [6]: 2.17 h; AUC [8]: 750 ng·h/mL; metabolised [10]: 98%; Tmax [13]: 0.167 h; Cmax [14]: 170 ng/mL; Papp [15]: 23 ×10⁻⁶ cm/s

With `CCCC[C@H](NC(=O)OC(C(C)C)C(C)C)C(=O)C(=O)Nc1ccnn1C(C)C` as the molecule, how does the pIC50 [1] read?
Its pIC50 is 7.77.

And the pIC50 [2]?
Its pIC50 is 6.00.

With `CCCC[C@H](NC(=O)OC(C(C)C)C(C)C)C(=O)C(=O)Nc1cnccn1` as the molecule, how does the pIC50 [1] read?
The pIC50 was 7.28.

With `CCCC[C@H](NC(=O)OC(C(C)C)C(C)C)C(=O)C(=O)Nc1ccnn1-c1ccccc1` as the molecule, how does the pIC50 [1] read?
The pIC50 was 7.82.

What about the pIC50 [2] of the same molecule?
The pIC50 was 6.10.

With `CCCC[C@H](NC(=O)OC(C(C)C)C(C)C)C(=O)C(=O)Nc1ccnn1C1CCCC1` as the molecule, how does the pIC50 [1] read?
The pIC50 was 7.70.

And the pIC50 [2]?
The pIC50 was 5.96.

— ChEMBL document CHEMBL1148287, “Design of potent, selective, and orally bioavailable inhibitors of cysteine protease cathepsin k” (J Med Chem, 2004)
